# From ChEMBL document CHEMBL5126614 (ACS Med Chem Lett, 2022)
# pEC50: −log10 of the molar value. The source made the active and inactive calls. The rule behind the calls is not given here.
# Assays:
# Macaca mulatta = species: Macaca mulatta; experiment: Selectivity ratio of EC50 for rhesus monkey GCGR to EC50 for rhesus monkey GLP1R
# [1] = Solubility of compound at pH 3 to 5; format: physicochemical; settings: buffer
# [2] = Solubility of compound at pH 7; format: physicochemical; settings: buffer
# Homo sapiens = species: Homo sapiens; experiment: Selectivity ratio of EC50 for human GCGR expressed in frozen cells to EC50 for human GLP1R expressed in frozen cells; format: cell-based
# [3] = Agonist activity at rhesus monkey GCGR; set-up: species or system Macaca mulatta
# [4] = Agonist activity at rhesus monkey GLP1R; set-up: species or system Macaca mulatta
# [5] = Solubility of compound at pH 8; format: physicochemical; settings: buffer
# Dipeptidyl peptidase 4 = Dipeptidyl peptidase 4 (Homo sapiens, UniProt P27487); experiment: Stability of compound assessed as DPP4 (unknown origin)-mediated hydrolysis; format: ADME
# Outline: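 Peptide incubated overnight at 37 °C with DPP-IV enzyme. Stability judged by receptor bioactivity measured after incubation.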
# Rhesus monkey [6] = experiment: Anti-obesity activity in type 2 diabetes rhesus monkey model assessed as weight loss at 3 ug/kg, sc qd for 3 weeks relative to control; format: functional, Macaca mulatta; settings: dose 3 µg/kg
# Rhesus monkey [7] = experiment: Anti-obesity activity in type 2 diabetes rhesus monkey model assessed as reduction in cumulative food intake at 3 ug/kg, sc qd for 3 weeks and measured daily for 21 days relative to baseline; format: functional, Macaca mulatta; set-up: scale not given: the % may be the effect or the level left; settings: dose 3 µg/kg
# Rhesus monkey [8] = experiment: Antidiabetic activity in type 2 diabetes rhesus monkey model assessed as reduction in fasting glucose level at 3 ug/kg, sc qd for 3 weeks and measured on day 22 by intravenous glucose tolerance test; format: functional, organism-based; settings: Macaca mulatta, dose 3.0 µg/kg, time 22.0 day
# Outline: (§1)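 Type 2 diabetic rhesus monkeys received daily dosing for 3 weeks, alongside vehicle and a liraglutide benchmark at 30 μg/kg. Fasting plasma glucose was compared with baseline or vehicle, and fasting insulin with vehicle.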
# Rhesus monkey [9] = experiment: Anti-obesity activity in type 2 diabetes rhesus monkey model assessed as increase in FGF21 expression at 3 ug/kg, sc qd for 3 weeks and measured on day 22 relative to baseline; format: functional, Macaca mulatta; settings: dose 3 µg/kg, time 22 day
# Rhesus monkey [10] = experiment: Anti-obesity activity in type 2 diabetes rhesus monkey model assessed as increase in free fatty acid level at 3 ug/kg, sc qd for 3 weeks and measured on day 22 relative to control; format: functional, Macaca mulatta; settings: dose 3 µg/kg, time 22 day
# Rhesus monkey [11] = experiment: Antidiabetic activity in type 2 diabetes rhesus monkey model assessed as reduction in fasting insulin level at 3 ug/kg, sc qd for 3 weeks and measured on day 22 relative to control; format: functional, Macaca mulatta; set-up: scale not given: the % may be the effect or the level left; settings: dose 3 µg/kg, time 22 day; outline: as §1
# Rhesus monkey [12] = experiment: Antidiabetic activity in type 2 diabetes rhesus monkey model assessed as HOMA-IR at 3 ug/kg, sc qd for 3 weeks and measured on day 22 (reference value: 9.6 +/- 1.9); format: functional, Macaca mulatta; settings: dose 3 µg/kg, time 22 day
# [13] = AUC (0 to infinity) in Wistar-Han rat at 0.1 mg/kg, iv by LC-MS analysis; format: ADME, organism-based; set-up: time infinity, dose 0.1 mg/kg, route iv; settings: in vivo
# Outline: (§2)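 Single IV or SC dose in male Wistar Han naïve rats and in rhesus monkeys, n = 3 animals per group. Peptide formulated in mannitol buffer (5% mannitol, 5 mM sodium phosphate, pH 8). Plasma concentration–time profiles were measured and peptide levels quantified by LCMS assay.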
# [14] = Plasma clearance in Wistar-Han rat at 0.1 mg/kg, iv by LC-MS analysis; format: ADME, organism-based; outline: as §2
# [15] = Volume of distribution at steady state in Wistar-Han rat at 0.1 mg/kg, iv by LC-MS analysis; format: ADME, organism-based; settings: in vivo, read-out: Vdss; outline: as §2
# [16] = Elimination half life in Wistar-Han rat at 0.1 mg/kg, iv by LC-MS analysis; format: ADME, organism-based; settings: in vivo, read-out: beta t1/2 (converted); outline: as §2
# [17] = AUC (0 to infinity) in Wistar-Han rat at 0.2 mg/kg, sc by LC-MS analysis; format: ADME, organism-based; set-up: time infinity, dose 0.2 mg/kg, route sc; settings: in vivo; outline: as §2
# [18] = Cmax in Wistar-Han rat at 0.2 mg/kg, sc by LC-MS analysis; format: ADME, organism-based; set-up: dose 0.2 mg/kg, route sc; settings: in vivo; outline: as §2
# [19] = Tmax in Wistar-Han rat at 0.2 mg/kg, sc by LC-MS analysis; format: ADME, organism-based; settings: in vivo; outline: as §2
# [20] = Bioavailability in Wistar-Han rat at 0.2 mg/kg, sc by LC-MS analysis; format: ADME, organism-based; settings: in vivo; outline: as §2
# Rhesus monkey [21] = experiment: Potency index, ratio of compound to liraglutide anti-obesity activity in type 2 diabetes rhesus monkey model assessed as reduction in body weight; format: functional, Macaca mulatta
# [22] = AUC (0 to infinity) in rhesus monkey at 0.01 mg/kg, iv by LC-MS analysis; format: ADME, organism-based, Macaca mulatta; set-up: time infinity, dose 0.01 mg/kg, route iv; settings: in vivo; outline: as §2
# [23] = Plasma clearance in rhesus monkey at 0.01 mg/kg, iv by LC-MS analysis; format: ADME, organism-based, Macaca mulatta; outline: as §2
# [24] = Volume of distribution at steady state in rhesus monkey at 0.01 mg/kg, iv by LC-MS analysis; format: ADME, organism-based, Macaca mulatta; settings: in vivo, read-out: Vdss; outline: as §2
# [25] = Terminal half life in rhesus monkey at 0.01 mg/kg, iv by LC-MS analysis; format: ADME, organism-based, Macaca mulatta; settings: in vivo, read-out: beta t1/2 (converted); outline: as §2
# [26] = AUC (0 to infinity) in rhesus monkey at 0.05 mg/kg, sc by LC-MS analysis; format: ADME, organism-based, Macaca mulatta; set-up: time infinity, dose 0.05 mg/kg, route sc; settings: in vivo; outline: as §2
# [27] = Cmax in rhesus monkey at 0.05 mg/kg, sc by LC-MS analysis; format: ADME, organism-based, Macaca mulatta; set-up: dose 0.05 mg/kg, route sc; settings: in vivo; outline: as §2
# [28] = Tmax in rhesus monkey at 0.05 mg/kg, sc by LC-MS analysis; format: ADME, organism-based, Macaca mulatta; settings: in vivo; outline: as §2
# [29] = Bioavailability in rhesus monkey at 0.05 mg/kg, sc by LC-MS analysis; format: ADME, organism-based, Macaca mulatta; settings: in vivo; outline: as §2
# Rhesus monkey [30] = experiment: Potency index, ratio of compound to liraglutide anti-obesity activity in type 2 diabetes rhesus monkey model assessed as […] in FGF21 expression; format: functional, Macaca mulatta
# [31] = Toxicity in rat; settings: in vivo
# [32] = Toxicity in rhesus monkey; set-up: species or system Macaca mulatta; settings: in vivo
# Rhesus monkey [33] = experiment: Antidiabetic activity in type 2 diabetes rhesus monkey model assessed as increase in total adiponectin level at 3 ug/kg, sc qd for 3 weeks and measured on day 22; settings: Macaca mulatta, dose 3.0 µg/kg, time 22.0 day
# Rhesus monkey [34] = experiment: Anti-obesity activity in type 2 diabetes rhesus monkey model assessed as increase in fasting ketone beta-hydroxybutyrate level at 3 ug/kg, sc qd for 3 weeks and measured on day 22 relative to control; settings: dose 3 µg/kg, time 22 day
# Rhesus monkey [35] = experiment: Anti-obesity activity in type 2 diabetes rhesus monkey model assessed as weight loss at 30 ug/kg, sc qd for 3 weeks relative to control; format: functional, Macaca mulatta; settings: dose 30 µg/kg
# Rhesus monkey [36] = experiment: Anti-obesity activity in type 2 diabetes rhesus monkey model assessed as reduction in body weight at 30 ug/kg, sc qd for 1 week and measured during 1 week relative to control; format: functional, Macaca mulatta; set-up: scale not given: the % may be the effect or the level left; settings: dose 30 µg/kg, time 1 weeks
# Rhesus monkey [37] = experiment: Anti-obesity activity in type 2 diabetes rhesus monkey model assessed as reduction in body weight at 30 ug/kg, sc qd for 2 weeks and measured during second week of dosing relative to control; format: functional, Macaca mulatta; set-up: scale not given: the % may be the effect or the level left; settings: dose 30 µg/kg
# Rhesus monkey [38] = experiment: Anti-obesity activity in type 2 diabetes rhesus monkey model assessed as reduction in body weight at 30 ug/kg, sc qd for 3 weeks and measured during third week of dosing relative to control; format: functional, Macaca mulatta; set-up: scale not given: the % may be the effect or the level left; settings: dose 30 µg/kg
# Rhesus monkey [39] = experiment: Anti-obesity activity in type 2 diabetes rhesus monkey model assessed as reduction in cumulative food intake at 30 ug/kg, sc qd for 3 weeks and measured daily for 21 days relative to baseline; format: functional, Macaca mulatta; set-up: scale not given: the % may be the effect or the level left; settings: dose 30 µg/kg
# Rhesus monkey [40] = experiment: Antidiabetic activity in type 2 diabetes rhesus monkey model assessed as corrected fasting glucose level at 30 ug/kg, sc qd for 3 weeks and measured on day 22 by intravenous glucose tolerance test; format: functional, Macaca mulatta; settings: dose 30 µg/kg, time 22 day; outline: as §1
# Sequence of Dipeptidyl peptidase 4 (P27487 whole entry): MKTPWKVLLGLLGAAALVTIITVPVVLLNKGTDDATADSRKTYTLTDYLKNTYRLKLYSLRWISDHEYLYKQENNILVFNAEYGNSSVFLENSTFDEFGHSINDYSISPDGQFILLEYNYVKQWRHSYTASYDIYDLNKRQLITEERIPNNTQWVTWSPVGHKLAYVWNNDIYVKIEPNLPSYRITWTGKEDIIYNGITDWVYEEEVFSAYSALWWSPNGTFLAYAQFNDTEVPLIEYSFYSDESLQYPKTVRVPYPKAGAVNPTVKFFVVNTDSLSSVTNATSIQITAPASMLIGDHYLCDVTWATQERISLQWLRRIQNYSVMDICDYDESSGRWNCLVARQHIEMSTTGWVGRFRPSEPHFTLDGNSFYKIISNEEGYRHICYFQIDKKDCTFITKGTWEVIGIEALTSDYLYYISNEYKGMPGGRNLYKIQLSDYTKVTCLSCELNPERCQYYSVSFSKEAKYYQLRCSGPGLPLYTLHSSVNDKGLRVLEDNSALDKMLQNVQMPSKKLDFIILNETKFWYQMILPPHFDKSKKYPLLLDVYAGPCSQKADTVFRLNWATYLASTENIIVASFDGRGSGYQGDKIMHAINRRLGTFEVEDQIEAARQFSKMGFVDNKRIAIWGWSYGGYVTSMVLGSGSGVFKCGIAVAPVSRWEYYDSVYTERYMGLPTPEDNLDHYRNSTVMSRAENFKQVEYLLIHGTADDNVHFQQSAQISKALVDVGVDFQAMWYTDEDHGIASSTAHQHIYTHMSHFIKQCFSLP
smiles,measurement,setting,value
CCCCCCCCCCCCCCCC(=O)N[C@@H](CCC(=O)N[C@@H](CCC(=O)NCCCC[C@H](NC(=O)[C@H](CC(=O)O)NC(=O)[C@H](CO)NC(=O)[C@@H](NC(=O)[C@H](Cc1ccccc1)NC(=O)[C@@H](NC(=O)CNC(=O)[C@H](CCC(N)=O)NC(=O)[C@@H](CO)NC(=O)[C@@H](N)Cc1cnc[nH]1)[C@@H](C)O)[C@@H](C)O)C(=O)N[C@@H](CO)C(=O)N[C@@H](CCCCN)C(=O)N[C@@H](Cc1ccc(O)cc1)C(=O)N[C@@H](CC(C)C)C(=O)N[C@@H](CC(=O)O)C(=O)N[C@@H](C)C(=O)N[C@@H](CCCNC(=N)N)C(=O)N[C@@H](C)C(=O)N[C@@H](C)C(=O)N[C@@H](CCC(N)=O)C(=O)N[C@@H](CC(=O)O)C(=O)N[C@@H](Cc1ccccc1)C(=O)N[C@H](C(=O)N[C@@H](CCC(N)=O)C(=O)N[C@@H](Cc1c[nH]c2ccccc12)C(=O)N[C@@H](CC(C)C)C(=O)N[C@@H](CC(C)C)C(=O)N[C@@H](CC(=O)O)C(=O)N[C@H](C(N)=O)[C@@H](C)O)C(C)C)C(=O)O)C(=O)O,Ratio EC50,Macaca mulatta,0.8
same,solubility,[1],Insoluble
same,solubility,[2],> 20 mg/mL
same,Ratio EC50,Homo sapiens,0.9
same,pEC50,[3],11.15
same,pEC50,[4],11.05
same,solubility,[5],> 80 mg/mL
same,Stability,Dipeptidyl peptidase 4,Stable
same,Activity,Rhesus monkey [6],7.6%
same,Activity,Rhesus monkey [7],30%
same,Activity,Rhesus monkey [8],Active
same,fold change (FC),Rhesus monkey [9],>3
same,Activity,Rhesus monkey [10],63%
same,Activity,Rhesus monkey [11],50%
same,Activity,Rhesus monkey [12],9.6
same,AUC(0-inf),[13],1.05 µM·h
same,clearance,[14],0.42 mL/min/kg
same,Vd,[15],0.1 L/kg
same,half-life,[16],180 min
same,AUC(0-inf),[17],0.37 µM·h
same,Cmax,[18],25 nM
same,Tmax,[19],5.3 h
same,bioavailability,[20],18%
same,fold change (FC),Rhesus monkey [21],2
same,AUC(0-inf),[22],0.4 µM·h
same,clearance,[23],0.12 mL/min/kg
same,Vd,[24],0.16 L/kg
same,half-life,[25],960 min
same,AUC(0-inf),[26],1.25 µM·h
same,Cmax,[27],30 nM
same,Tmax,[28],18 h
same,bioavailability,[29],63%
same,fold change (FC),Rhesus monkey [30],>3
same,Activity,[31],Non-Toxic
same,Activity,[32],Non-Toxic
same,Activity,Rhesus monkey [33],Active
same,fold change (FC),Rhesus monkey [34],4
CCCCCCCCCCCCCCCC(=O)N[C@@H](CCC(=O)NCCCC[C@H](NC(=O)[C@H](C)NC(=O)[C@H](C)NC(=O)[C@H](CCC(N)=O)NC(=O)CNC(=O)[C@H](CCC(=O)O)NC(=O)[C@H](CC(C)C)NC(=O)[C@H](Cc1ccc(O)cc1)NC(=O)[C@H](CO)NC(=O)[C@H](CO)NC(=O)[C@@H](NC(=O)[C@H](CC(=O)O)NC(=O)[C@H](CO)NC(=O)[C@@H](NC(=O)[C@H](Cc1ccccc1)NC(=O)[C@@H](NC(=O)CNC(=O)[C@H](CCC(=O)O)NC(=O)[C@H](C)NC(=O)[C@@H](N)Cc1cnc[nH]1)[C@@H](C)O)[C@@H](C)O)C(C)C)C(=O)N[C@@H](CCC(=O)O)C(=O)N[C@@H](Cc1ccccc1)C(=O)N[C@H](C(=O)N[C@@H](C)C(=O)N[C@@H](Cc1c[nH]c2ccccc12)C(=O)N[C@@H](CC(C)C)C(=O)N[C@H](C(=O)N[C@@H](CCCNC(=N)N)C(=O)NCC(=O)N[C@@H](CCCNC(=N)N)C(=O)NCC(=O)O)C(C)C)[C@@H](C)CC)C(=O)O [LIRAGLUTIDE],Activity,Rhesus monkey [35],3.3%
same,Activity,Rhesus monkey [36],1.7%
same,Activity,Rhesus monkey [37],1%
same,Activity,Rhesus monkey [38],0.6%
same,Activity,Rhesus monkey [39],32%
same,Activity,Rhesus monkey [40],30 mg/dL
